Results: ChEMBL document CHEMBL4261655, “Matrix metalloproteinase-12 inhibitors: synthesis, structure-activity relationships and intestinal absorption of novel sugar-based biphenylsulfonamide carboxylates” (Bioorg Med Chem, 2018)
pIC50: −log10 of the molar value.

Legend:
[1] = target: Macrophage metalloelastase (Homo sapiens, UniProt P39900); experiment: Inhibition of recombinant human MMP12 using Mca-Lys-Pro-Leu-Gly-Leu-Dap(Dnp)-Ala-Arg-NH2 as substrate preincubated for 3 hrs followed by substrate addition and measured every 10 secs for 15 mins by fluorescence assay
Chain of Macrophage metalloelastase (P39900 whole entry): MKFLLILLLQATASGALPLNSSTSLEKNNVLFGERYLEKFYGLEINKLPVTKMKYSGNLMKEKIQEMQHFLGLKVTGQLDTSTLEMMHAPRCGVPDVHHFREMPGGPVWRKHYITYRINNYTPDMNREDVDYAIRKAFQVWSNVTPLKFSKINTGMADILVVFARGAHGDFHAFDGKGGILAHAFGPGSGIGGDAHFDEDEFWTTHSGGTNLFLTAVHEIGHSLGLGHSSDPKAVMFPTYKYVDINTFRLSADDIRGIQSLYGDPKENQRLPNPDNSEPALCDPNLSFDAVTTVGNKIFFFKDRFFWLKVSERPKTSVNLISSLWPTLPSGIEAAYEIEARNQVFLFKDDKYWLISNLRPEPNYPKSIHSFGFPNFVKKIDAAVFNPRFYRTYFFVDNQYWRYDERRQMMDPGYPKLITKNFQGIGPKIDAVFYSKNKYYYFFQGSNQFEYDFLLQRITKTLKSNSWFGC
How it was run: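 Inhibitor at seven concentrations, 3 h at 25 °C; 2 µM final substrate. Fluorescence read at ex 325/em 400 nm. Done in triplicate. IC50 fitted as vi/v0 = 1/(1+[I]/IC50).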

[2] = target: Matrix metalloproteinase-9 (Homo sapiens, UniProt P14780); experiment: Inhibition of recombinant human MMP9 using Mca-Lys-Pro-Leu-Gly-Leu-Dap(Dnp)-Ala-Arg-NH2 as substrate preincubated for 3 hrs followed by substrate addition and measured every 10 secs for 15 mins by fluorescence assay
Chain of Matrix metalloproteinase-9 (P14780 whole entry): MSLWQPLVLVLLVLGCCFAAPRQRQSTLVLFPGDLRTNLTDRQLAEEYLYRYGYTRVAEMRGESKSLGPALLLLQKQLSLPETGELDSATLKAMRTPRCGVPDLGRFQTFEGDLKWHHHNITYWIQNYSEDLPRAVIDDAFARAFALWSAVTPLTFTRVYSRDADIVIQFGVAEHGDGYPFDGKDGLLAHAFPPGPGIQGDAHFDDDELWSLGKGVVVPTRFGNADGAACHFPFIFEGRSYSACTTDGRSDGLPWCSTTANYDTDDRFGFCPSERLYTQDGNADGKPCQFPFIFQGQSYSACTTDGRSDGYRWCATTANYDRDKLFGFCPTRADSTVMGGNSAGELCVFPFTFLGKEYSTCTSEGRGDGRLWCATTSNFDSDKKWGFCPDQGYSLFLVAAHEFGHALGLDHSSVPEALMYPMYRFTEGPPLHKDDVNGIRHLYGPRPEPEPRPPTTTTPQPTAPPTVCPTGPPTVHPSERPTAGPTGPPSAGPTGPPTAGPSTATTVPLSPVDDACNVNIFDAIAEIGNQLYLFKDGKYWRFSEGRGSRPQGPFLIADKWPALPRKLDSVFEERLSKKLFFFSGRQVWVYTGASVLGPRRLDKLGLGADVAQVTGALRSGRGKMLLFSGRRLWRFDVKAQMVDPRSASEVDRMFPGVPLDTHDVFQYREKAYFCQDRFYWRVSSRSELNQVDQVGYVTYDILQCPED
How it was run: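 Pro-enzyme activated just before use with 1 mM APMA for 1 h at 37 °C; 1.3 nM final enzyme. Inhibitor at seven concentrations, 3 h at 25 °C; 2 µM final substrate. Fluorescence read at ex 325/em 400 nm. Done in triplicate. IC50 fitted as vi/v0 = 1/(1+[I]/IC50).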

[3] = Solubility in water; format: physicochemical

| pIC50 [1] | pIC50 [2] | solubility [3] | Structure (SMILES) |
| --- | --- | --- | --- |
| 4.40 |  |  | CC(=O)N[C@@H]1[C@@H](OC(C)=O)[C@H](OC(C)=O)[C@@H](COC(C)=O)O[C@H]1N([C@@H](C(=O)O)C(C)C)S(=O)(=O)c1ccc(-c2ccccc2)cc1 |
| 5.89 | < 4.30 |  | CC(C)[C@H](C(=O)O)N([C@@H]1O[C@H](CO)[C@@H](O)[C@H](O)[C@H]1O)S(=O)(=O)c1ccc(-c2ccccc2)cc1 |
| 7.19 | 6.28 |  | CO[C@@H]1O[C@H](CNC(=S)NCCN([C@@H](C(=O)O)C(C)C)S(=O)(=O)c2ccc(-c3ccccc3)cc2)[C@@H](O)[C@H](O)[C@H]1O |
| 5.02 |  |  | CC(=O)OC[C@H]1O[C@@H](N([C@@H](C(=O)O)C(C)C)S(=O)(=O)c2ccc(-c3ccccc3)cc2)[C@H](OC(C)=O)[C@@H](OC(C)=O)[C@@H]1OC(C)=O |
| 7.72 | 6.06 |  | CC(=O)OC[C@H]1O[C@@H](NC(=S)NCCN([C@@H](C(=O)O)C(C)C)S(=O)(=O)c2ccc(-c3ccccc3)cc2)[C@H](OC(C)=O)[C@@H](OC(C)=O)[C@@H]1OC(C)=O |
| 7.01 | 5.95 |  | CC(C)[C@H](C(=O)O)N(CCNC(=S)N[C@@H]1O[C@H](CO)[C@@H](O)[C@H](O)[C@H]1O)S(=O)(=O)c1ccc(-c2ccccc2)cc1 |
| 7.40 | 5.27 | > 5 mM | CC(=O)N[C@@H]1[C@@H](O)[C@H](O)[C@@H](CO)O[C@H]1NC(=S)NCCN([C@@H](C(=O)O)C(C)C)S(=O)(=O)c1ccc(-c2ccccc2)cc1 |
| 7.08 | 5.91 |  | CO[C@@H]1O[C@H](CN([C@@H](C(=O)O)C(C)C)S(=O)(=O)c2ccc(-c3ccccc3)cc2)[C@@H](OC(C)=O)[C@H](OC(C)=O)[C@H]1NC(C)=O |
| 7.29 | 5.66 |  | CO[C@@H]1O[C@H](CN([C@@H](C(=O)O)C(C)C)S(=O)(=O)c2ccc(-c3ccccc3)cc2)[C@@H](O)[C@H](O)[C@H]1O |
| 7.70 | 7.49 |  | CO[C@@H]1O[C@H](CNC(=S)NCCN([C@@H](C(=O)O)C(C)C)S(=O)(=O)c2ccc(-c3ccccc3)cc2)[C@@H](OC(C)=O)[C@H](OC(C)=O)[C@H]1OC(C)=O |
| 7.74 | 5.92 |  | CC(=O)N[C@@H]1[C@@H](OC(C)=O)[C@H](OC(C)=O)[C@@H](COC(C)=O)O[C@H]1NC(=S)NCCN([C@@H](C(=O)O)C(C)C)S(=O)(=O)c1ccc(-c2ccccc2)cc1 |
| 5.04 |  |  | CC(=O)N[C@@H]1[C@@H](O)[C@H](O)[C@@H](CO)O[C@H]1N([C@@H](C(=O)O)C(C)C)S(=O)(=O)c1ccc(-c2ccccc2)cc1 |
| 7.08 | 5.59 |  | CO[C@@H]1O[C@H](CN([C@@H](C(=O)O)C(C)C)S(=O)(=O)c2ccc(-c3ccccc3)cc2)[C@@H](OC(C)=O)[C@H](OC(C)=O)[C@H]1OC(C)=O |
| 7.39 | 6.05 |  | CO[C@@H]1O[C@H](CN([C@@H](C(=O)O)C(C)C)S(=O)(=O)c2ccc(-c3ccccc3)cc2)C(O)[C@H](O)C1NC(C)=O (single isomer, unassigned) |
